# PHOSPHO1 inh = inhibitors of human PHOSPHO1 phosphatase. AID 1565. 290,000 compounds, 1.1% hits. recombinant PHOSPHO1, absorbance phosphatase assay. inhibition, % at 13.3 µM; in the data active = inhibition above about 60%
# KCNQ1 block = human KCNQ1 channel inhibition. P51787. CHO-K1 KCNQ1, FluxOR thallium flux fluorescence; stronger effect = higher value. B-score at 10 µM. 310,000 compounds, 1.3% hits. AID 2642;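 active = compounds whose thallium flux B-score, printed positive for inhibition, exceeds three library SD while starting fluorescence stays within three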;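 also: channel opened by potassium depolarization with thallium stimulus after 20 min compound exposure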
# KCNK3 inh = human KCNK3 channel inhibition, primary screen; O14649; CHO-KCNK3 thallium flux, FluxOR fluorescence; stronger effect = lower value; B-score at 10 µM; 340,000 compounds, 0.84% hits;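 active = B-score under library mean minus 4 SD, starting fluorescence ratio at most library mean plus 5 SD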;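 also: more negative B-score means stronger inhibition of thallium flux through KCNK3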
# Target sequence (O14649 whole entry, looked up): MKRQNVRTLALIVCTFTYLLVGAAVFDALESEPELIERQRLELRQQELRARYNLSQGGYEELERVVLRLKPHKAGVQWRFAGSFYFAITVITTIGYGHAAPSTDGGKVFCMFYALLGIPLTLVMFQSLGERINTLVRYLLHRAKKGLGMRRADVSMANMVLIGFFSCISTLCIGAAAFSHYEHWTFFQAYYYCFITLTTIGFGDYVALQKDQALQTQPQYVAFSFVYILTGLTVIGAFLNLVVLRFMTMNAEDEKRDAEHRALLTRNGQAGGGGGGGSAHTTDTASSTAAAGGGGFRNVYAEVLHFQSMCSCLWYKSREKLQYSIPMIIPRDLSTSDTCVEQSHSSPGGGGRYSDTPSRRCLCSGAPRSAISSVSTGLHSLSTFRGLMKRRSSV
# hERG rescue = hERG (human) protection from proarrhythmic block | Q12809 | CHO-hERG, FluxOR thallium flux, dofetilide IC70 present | activation (rescue from dofetilide block), less the hit threshold, % at 10 µM | 310,000 compounds, 0.51% hits | AID 1511;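 active = activation above the mean of controls blocked by dofetilide plus 5 SD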;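 also: thallium influx through hERG after potassium depolarization seen as dye fluorescence rise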
# KCNK9 block = human KCNK9 channel inhibition; B-score at 10 µM; 310,000 compounds, 1.2% hits; AID 488922; Q9NPC2; HEK293 KCNK9, FluxOR thallium flux fluorescence; stronger effect = lower value;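 active = ratio B-score over 3 SD below the library mean, with starting fluorescence within 5 SD of its mean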;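 also: negative B-score means less thallium flux so channel inhibition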
# KCNQ1 pot = potentiates or activates the human KCNQ1 potassium channel | P51787 | CHO-K1 KCNQ1, thallium flux FluxOR fluorescence; stronger effect = higher value | B-score at 10 µM | 310,000 compounds, 0.35% hits | AID 2648;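 active = fluorescence ratio B-score, a plate-corrected score, at least three library SD, with initial intensity B-score within 5 SD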
#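 Schedule – 37 °C overnight plating, 90-min dark dye load, 20-min compound pretreatment · System – stable KCNQ1 CHO-K1 line · Probe or stimulus – thallium- and potassium-containing depolarizing buffer · Measured by – kinetic FluxOR fluorescence, 10 s baseline plus 110 s post-stimulus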
# Numbers without * were called inactive; i = inactive; . = no result given. This is a sample that favours compounds with a hit; in the whole collection about 4% have one here.
SMILES,PHOSPHO1 inh,KCNQ1 block,KCNK3 inh,hERG rescue,KCNK9 block,KCNQ1 pot
CCC(=O)N1CCN(c2nc(CC)nc3sc4c(c23)CCCC4)CC1,3.8,i,i,1.7,i,i
Cc1cc(=O)[nH]c(N=N/C(=N/Nc2ccc(O)cc2)c2ccccc2)n1,92.1*,i,i,-9.3,i,i
O=C(OCC(=O)N1CCOCC1)c1c(Cl)ccc(Cl)c1Cl,43.8,i,i,-8.6,i,i
Cc1[nH][nH]c(=O)c1C(c1ccc(-c2ccc(F)cc2)o1)c1c(C)[nH][nH]c1=O,28.8,i,i,-14.8,i,9*
CCN(CC)S(=O)(=O)c1cccc(-c2nnc(SCC(=O)c3cc(C)n(C)c3C)o2)c1,79.7*,i,i,0.9,i,i
O=C1/C(=C/c2ccc([N+](=O)[O-])cc2)Oc2cc(O)ccc21,22.2,6*,i,-6.5,i,i
CC(C(=O)NCC1CCCCC1)N1CCN(S(=O)(=O)/C=C/c2ccccc2)CC1 (centres undefined),-15.9,i,i,-3.6,i,i
O=[N+]([O-])c1ccccc1OCC(O)CN1CCN(CC(O)COc2ccccc2[N+](=O)[O-])CC1 (centres undefined),8.5,11*,i,-3.7,i,i
O=C(COc1ccc2c3c(c(=O)oc2c1)CCC3)N[C@@H](Cc1ccccc1)C(=O)O,7.9,i,i,5.3*,i,i
Oc1ccccc1-c1nc2c3ccccc3c3ccccc3c2[nH]1,7.9,6*,i,-3.1,i,i
CCOC(=O)C(=CNc1ccc(Oc2cccnc2)nc1)C(=O)OCC,44.1,i,i,4.6*,i,i
CC(C)c1nc(CN(C)C(=O)N[C@H](C(=O)N[C@@H](Cc2ccccc2)C[C@H](O)[C@H](Cc2ccccc2)NC(=O)OCc2cncs2)C(C)C)cs1,35.7,i,.,-24.2,i,i
CCOc1ccc(CN(C(=O)c2oc3cc(C)ccc3c2C)C2CCS(=O)(=O)C2)cc1 (centres undefined),-6.8,i,i,-16.2,-6.72*,i
Cc1ccc(NC(=O)CSc2ncn[nH]2)cc1,11.2,i,i,-8.4,i,i
Cc1cc(OC(C)C(=O)NNC(=O)Nc2ccc(F)cc2F)cc(C)c1Cl (centres undefined),-27.6,i,i,-3.0,i,i
Cc1ccccc1NC(=S)N(CCc1c(C)[nH]c2ccc(F)cc12)Cc1ccncc1,33.5,i,i,-10.9,i,i
COc1ccccc1/C=C/CN1CCC(n2nccc2NC(=O)C2CC2)CC1,62.8*,i,i,-8.2,i,i
Cn1cccc1Cc1nnc(SCC(=O)N2CCOCC2)n1CCc1ccccc1,-9.0,i,i,-8.3,i,i
Cc1nnc(NC(=O)CCSc2ccc(Cl)cc2)s1,60.0*,i,i,-7.9,i,i
CC1CCN(C(=S)NC(=O)c2cccs2)CC1,-9.7,i,i,15.9*,i,12*
Cc1ccc(C(=O)c2ccccc2C(=O)OCC(=O)Nc2ccc(SC(F)F)cc2)cc1,-15.6,i,i,-11.8,i,i
CC(=O)NCCNc1ccc([N+](=O)[O-])cc1C#N,20.2,i,i,5.8*,i,i
Cc1cc(C(=O)CSc2nc3ccc(Cl)cc3[nH]2)c(C)n1C,86.5*,i,i,-15.9,i,i
CCCCCCc1cc2cc(-c3nnc(-c4ccccc4O)o3)c(=O)oc2cc1O,-16.4,i,i,4.3,i,i
CCc1nnc(NC(=O)c2cc(-c3ccccn3)nc3ccc(Br)cc23)s1,72.0*,i,i,-14.0,i,i
SMILES,PHOSPHO1 inh,KCNQ1 block,KCNK3 inh,hERG rescue,KCNK9 block,KCNQ1 pot
COc1ccc(-c2cc(C(F)F)nc(-n3nc(C)cc3C)n2)cc1,-47.8,i,i,-9.2,i,i
COc1cc(C(=O)N/N=C/c2ccc(OC(=O)c3ccccc3Cl)c(OC)c2)ccc1O,27.6,6*,i,-18.0,i,i
COc1ccccc1CN1CCC(n2nccc2NC(=O)CCOc2ccccc2)CC1,75.0*,i,i,-12.4,i,i
O=C(NNc1nc2c(F)cccc2s1)c1ccccc1,26.7,i,i,-4.4,i,i
CCc1ccc(NC(=O)c2cc3c(C)nc4ccccc4c3o2)cc1,-1.3,6*,i,-11.9,i,i
O=C(N/N=C/c1coc2ccccc2c1=O)c1cccc([N+](=O)[O-])c1,12.7,7*,i,-7.8,i,i
CCOC(=O)c1cnc2ccccc2c1NCc1ccco1,19.1,i,i,-15.5,i,i
S=c1[nH]c(-c2ccccc2)cn1/N=C/c1ccccc1Br,-110.8,i,i,3.5,i,i
CCc1ccc(OCc2nnc(SCC(=O)NCc3ccco3)o2)cc1,10.6,i,i,-16.6,i,i
Cc1ccc(C(=O)NC(=S)N2CCN(c3cc(C)ccc3C)CC2)cc1,31.8,i,i,7.7*,i,i
Fc1ccc(-n2c(-c3ccc4ccccc4n3)n[nH]c2=S)cc1Cl,-141.6,i,i,-3.9,i,i
COc1ccccc1C1CCN(C(=O)c2ccc(Cl)cc2)CC1,10.6,i,i,-5.8,i,i
Cc1ccc(N(c2ncnc(N)c2[N+](=O)[O-])C2CCCCC2)cc1,-4.6,i,i,-6.4,i,i
CCCCCCC(=O)Nc1nc(C)c(-c2csc(Nc3ccccc3OC)n2)s1,79.2*,i,i,-3.4,i,i
COc1ccccc1C(=O)ON=C1c2ccccc2-c2ccccc21,-28.0,i,i,-19.1,-8.09*,i
CCCN(CCC)c1nc(N(CCC)CCC)[nH]c(=O)n1,-18.8,i,i,-7.0,i,i
Cc1ccc(/C=C2\SC(=S)N(CC3CCCO3)C2=O)o1 (centres undefined),76.8*,i,i,-17.7,i,i
Cc1c(N=Cc2cc(Br)cc(Br)c2O)cccc1C(=O)O,-13.9,i,i,-24.7,i,10*
COCCNC(=O)C(c1ccc(OC)cc1)N(C(=O)Cn1nnc2ccccc21)c1cccnc1 (centres undefined),19.3,i,i,-11.2,i,i
Fc1cc(F)c2nc(N3CCCCC3)sc2c1,25.3,i,i,5.1*,i,i
CN(c1ccccc1C(=O)Nc1ccc(S(=O)(=O)N2CCOCC2)cc1)S(C)(=O)=O,-5.1,i,i,0.2,i,i
